PLK1 inh: blocks human PLK1 kinase activity; recombinant PLK1 kinase, TR-FRET peptide phosphorylation; inhibition, % at 10 µM; 0.53% of 97,000 active;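 active means inhibition of 50% or more in the single-concentration screen; inactive means inhibition below 50%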
Target sequence (P53350 whole entry, looked up): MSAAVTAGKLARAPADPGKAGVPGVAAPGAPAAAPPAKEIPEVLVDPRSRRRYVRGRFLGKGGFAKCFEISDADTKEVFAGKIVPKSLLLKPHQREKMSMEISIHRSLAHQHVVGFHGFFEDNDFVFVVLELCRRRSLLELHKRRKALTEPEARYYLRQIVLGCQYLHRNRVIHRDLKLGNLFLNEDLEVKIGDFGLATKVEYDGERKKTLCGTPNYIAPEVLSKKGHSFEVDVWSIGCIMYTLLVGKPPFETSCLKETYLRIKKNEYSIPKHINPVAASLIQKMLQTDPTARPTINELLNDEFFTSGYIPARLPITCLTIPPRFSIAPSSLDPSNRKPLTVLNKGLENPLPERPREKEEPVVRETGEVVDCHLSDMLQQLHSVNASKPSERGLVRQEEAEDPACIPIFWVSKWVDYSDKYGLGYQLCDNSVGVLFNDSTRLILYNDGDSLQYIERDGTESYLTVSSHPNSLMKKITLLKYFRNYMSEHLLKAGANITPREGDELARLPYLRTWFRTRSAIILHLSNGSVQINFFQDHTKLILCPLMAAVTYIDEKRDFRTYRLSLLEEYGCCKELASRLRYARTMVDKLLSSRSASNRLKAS
HIV Rev-RRE inh: HIV Rev-RRE protein-RNA interaction inhibition. 0.79% of 97,000 active. AID 704. inhibition, % at 8 µM. P05866. Rev peptide-RRE RNA binding, FRET;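 active means inhibition above the screen-wide mean plus 3 SD, cut at about 35% in these data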
Target sequence (P05866 whole entry, looked up): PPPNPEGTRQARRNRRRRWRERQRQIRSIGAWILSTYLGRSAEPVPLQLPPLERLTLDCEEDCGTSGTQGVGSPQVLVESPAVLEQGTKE
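Test system: labelled RRE RNA duplex and labelled Rev peptide. Times: 5 min compound–RNA preincubation, then 15 min with peptide, 25 °C. Doses: single-dose 8 µM. Measured by: FRET, excitation 480 nm, emission 540 nm donor and 671 nm acceptor. Measure: % inhibition of FRET ratio versus controls.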
Plk1 PBD FP: inhibitors of human Plk1 polo box domain binding. Plk1 PBD phosphopeptide binding, fluorescence polarization. inhibition, %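 (tested at about 20 µM)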. 0.13% of 97,000 active. AID 693; in the data active means inhibition above about 34%, passing the limit was not always enough
PLAP activator: activates human placental alkaline phosphatase | P05187 | purified PLAP enzyme, luminescent substrate read-out; hits give high values | activation fold at 20 µM | 1.2% of 96,000 active | AID 696; in the data active means activation fold above about 2
LYP act: LYP (human) phosphatase activation; recombinant LYP, DiFMUP fluorescence; 0 = plate median, 100 = signal doubled; 0.11% of 96,000 active; AID 697; activation, % at 2 µM; Q9Y2R2;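 active means activation at 2 µM above a set limit, the mean plus 5 SD, cut at about 37% in these data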
PTPN22 inh 2: inhibitors of human LYP (PTPN22) phosphatase. Q9Y2R2. recombinant LYP catalytic domain, DiFMUP fluorescence. inhibition, % at 2 µM. 0.21% of 96,000 active;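 active means inhibition at 2 µM at or above a set limit, the screen mean plus 3 SD, cut at about 24% in these data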
PLK1 confirm: PLK1 (human) kinase inhibition, confirmed. shares compounds with PLK1 inh. AID 744. inhibition, % at 10 µM. 20% of 210 active. recombinant PLK1 kinase, TR-FRET peptide phosphorylation;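 active means inhibition at or above 50% in each of two repeat confirmation tests; inconclusive means one repeat below 50% inhibition, the other above; inactive means both repeats at or below 50% inhibition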
Plk1 interf: interferes with the Plk1 assay readout, not true inhibition. inhibition (interference), % at 10 µM. Plk1 TR-FRET assay interference, compound added post-reaction. shares compounds with PLK1 inh. 210 tested, under 10 active;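 active means both duplicate runs show 50% or greater inhibition; inconclusive means only one duplicate run shows over 50% inhibition; inactive means both runs show under 50% inhibition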
A number is an active result; . = inactive; ? = inconclusive; / = no result given. The list is not random: actives were taken first. Their share in the collection is about 2.7%.

SMILES	PLK1 inh	HIV Rev-RRE inh	Plk1 PBD FP	PLAP activator	LYP act	PTPN22 inh 2	PLK1 confirm	Plk1 interf
Cc1ccc2c(c1)/C(=N/OC(=O)c1ccc(F)cc1)CCS2	123.6	.	.	.	.	.	.	.
CC(C)OC(=O)C1C2C=CC3(CN(C(C)c4ccc(Br)cc4)C(=O)C13)O2 (stereo not given)	74.0	.	.	.	/	/	.	.
Cc1cc(=O)oc(C)c1C(=O)NCc1c(F)cc(F)cc1F	.	.	.	.	.	.	/	/
CCOC(=O)N1CCN(C(=O)C2CCN(Cc3nc(-c4ccccc4C)oc3C)CC2)CC1	68	.	.	.	/	/	/	/
CC1=Nc2ccccc2/C1=C/c1sc(=N)n(-c2nccs2)c1O	.	62	.	.	.	.	/	/
Cc1ccc(C)c(NC(=S)c2ccccn2)c1	.	.	.	.	.	.	/	/
CCNC(=S)NNC(=O)c1csc2ccccc12	.	.	.	.	.	.	/	/
O=C(CN1CCN(Cc2cccc(Cl)c2)C1=O)NCC1CCCO1 (stereo not given)	.	.	.	.	.	.	/	/
Cc1nnc(NC(=O)CSCc2ccccc2)s1	.	.	.	.	.	.	/	/
O=C(Oc1c(Cl)cc(Cl)c2cccnc12)c1cccs1	.	.	.	/	.	.	/	/
Cc1ccc2[nH]c3c(N4CCN(Cc5ccccc5)CC4)ncnc3c2c1	.	.	.	2	.	.	/	/
Cc1ccc(/C=N/Nc2ncc(Cl)cc2Cl)s1	.	.	.	2.8	.	.	/	/
CC(=O)c1ccc(NC(=O)C2CCN(S(=O)(=O)c3cccc4cccnc34)CC2)cc1	.	.	.	.	.	.	/	/
CCSc1nnc(NC(=O)C(C)C)s1	71.3	.	.	.	/	/	.	.
O=C(CSCc1ccc(F)cc1)N1CCOCC1	115	.	.	.	.	.	.	.
CCN1CCN(CC(=O)Nc2ccc(C)cc2C)C(=O)C1=O	.	.	.	.	.	.	/	/
Cn1c(SCc2cccnc2)nnc1-c1c[nH]c2ccccc12	74	.	.	.	/	/	.	.
COc1ccc(-c2nc(CN3CCC(C(=O)N4CCc5ccccc54)CC3)c(C)o2)cc1OC	61	.	.	.	/	/	/	/
CCN(C(=O)CSc1nc2ccccc2n1CCc1ccccc1)C1CCS(=O)(=O)C1 (stereo not given)	.	.	.	2.4	.	.	/	/
COC(=O)c1c(C)c2c(C)cc3ccccn3c-2c1C(=O)OC	.	46	.	.	.	.	/	/
COc1ccccc1N1CCN(C(=O)CSc2nc(-c3ccco3)cc(C(F)(F)F)n2)CC1	.	.	.	.	.	.	/	/
CS(=O)(=O)N(CC(=O)Nc1ccc2c(c1)OCO2)c1ccccc1	/	/	/	.	/	/	/	/
Cc1ccc(N2C(=O)C3C(C2=O)C(C(=O)c2ccc(Cl)cc2)N2CCCC32)cc1 (stereo not given)	.	62	.	.	.	.	/	/
O=C(NCc1ccco1)c1cccc(NC(=O)c2ccccc2)c1	.	.	.	.	.	.	/	/
Cc1cc(C(=O)N/N=C/c2cccc(Cl)c2Cl)no1	88.0	.	.	.	.	.	.	.
SMILES	PLK1 inh	HIV Rev-RRE inh	Plk1 PBD FP	PLAP activator	LYP act	PTPN22 inh 2	PLK1 confirm	Plk1 interf
COc1ccc(C2C=C(c3ccccc3)Nc3nc(CCCO)nn32)cc1 (stereo not given)	.	40	.	.	.	.	/	/
CCOC(=O)C1CCN(C(=O)CN(c2ccc(OC)cc2)S(=O)(=O)c2c(C)nn(C)c2C)CC1	73.3	.	.	.	/	/	.	.
CCc1cccc(OCC(=O)Nc2ccc(S(=O)(=O)Nc3onc(C)c3C)cc2)c1	74.7	.	.	.	/	/	.	.
O=C1C=C(Nc2ccc(Cl)cc2)CC(c2ccc(Cl)cc2)C1 (stereo not given)	.	.	.	/	.	.	/	/
S=c1[nH]c2ccc(Cl)cc2[nH]1	.	.	.	/	.	.	/	/
Cc1ccc2c(c1)[nH]c1c(N3CCN(Cc4ccccc4)CC3)ncnc12	.	.	.	.	.	.	/	/
COc1ccc(OCc2nnc3n2N=C(c2ccc(C)cc2)CS3)cc1	71.7	.	.	.	/	/	.	.
CC(C)(C)n1nnnc1C(c1ccccn1)N(Cc1ccccc1)Cc1ccc(Cl)cc1 (stereo not given)	.	.	.	.	.	.	/	/
c1ccc(Nc2nnc(SCc3cccc4ccccc34)s2)cc1	.	.	.	.	.	.	/	/
COc1ccc(-c2nc(C(N)=O)c3[nH]c(=O)n(-c4ccccc4OC)c3n2)c(OC)c1	.	.	.	2.4	.	.	/	/
C=CCNc1nc(N)c(C(=O)c2ccc3c(c2)OCO3)s1	74.7	.	.	.	.	.	74.3	.
CCCCN(CC)C(=O)CSc1cc(=O)n(C)c2ccccc12	.	.	.	.	.	.	/	/
CN(C)S(=O)(=O)N1CCN(S(=O)(=O)N(C)C)CC1	.	.	.	.	.	.	/	/
CC(Oc1ccc(Cl)cc1Cl)C(=O)NCCCN1CCOCC1 (stereo not given)	73.7	.	.	.	/	/	.	.
CSc1nc(N)nc(SCC(=O)Nc2ccc(Cl)cc2)c1C#N	.	.	.	.	.	.	/	/
COc1ccc(N2CCN(c3nc(=S)n(-c4ccccc4)c(C)c3C(C)=O)CC2)cc1	.	40	.	.	.	.	/	/
[O-][N+]12CCN(CC1)c1ccccc12	77.2	.	.	.	.	.	.	.
CCOc1cc(C(c2c(C)[nH][nH]c2=O)c2c(C)[nH][nH]c2=O)ccc1OCc1ccc([N+](=O)[O-])cc1	.	.	.	2.7	.	.	/	/
CN(C)S(=O)(=O)c1ccc(C(=O)NCCOc2ccc(F)cc2)cc1	.	.	.	.	.	.	/	/
CCCc1cc(C(N)=O)c(NC(=O)c2ccco2)s1	127.2	.	.	.	.	.	.	.
COc1ccc(-c2[nH]ncc2/C=N\NS(=O)(=O)c2ccc(Cl)cc2)cc1	.	.	.	.	.	.	/	/
Cc1ccc(-c2cc(C(=O)N/N=C/c3ccco3)[nH]n2)cc1	.	.	.	2.2	.	.	/	/
COCCn1c(SCC(=O)Nc2ncc(Cl)c(C)c2Cl)nc2ccccc21	.	.	.	.	.	.	/	/
Cc1ccc(CNC(=O)c2ccccc2N)cc1	.	.	.	.	.	60	/	/
COc1ccc(N2CC(C(=O)OCC(=O)c3cccc(OC)c3)CC2=O)cc1 (stereo not given)	.	.	.	.	.	.	/	/
SMILES	PLK1 inh	HIV Rev-RRE inh	Plk1 PBD FP	PLAP activator	LYP act	PTPN22 inh 2	PLK1 confirm	Plk1 interf
COc1ccc(N2CCN(C(=O)CCCn3c(=O)[nH]c4cc(Cl)ccc4c3=O)CC2)cc1	.	.	.	2	.	.	/	/
C#CCSc1nnc(-c2c[nH]c3ccccc23)n1C	/	/	/	.	/	/	/	/
S=C(Nc1ccccn1)c1ccccn1	.	.	.	2.4	.	.	/	/
O=C(c1ccco1)N1CCN=C1SCc1ccccc1F	78.1	.	.	.	/	/	.	.
Cc1csc(SCC(=O)Nc2ccc(S(=O)(=O)N3CCCC3)cc2)n1	.	.	.	.	.	.	/	/
O=C1c2ccccc2C(=O)N1CCc1ccccn1	.	.	.	.	.	.	/	/
CC(C)n1cc(/C=C2/SC(=O)N(CC(=O)N3CCCC3)C2=O)c2ccccc21	.	.	.	.	.	.	/	/
